Test results taken from ChEMBL document CHEMBL4428023, “1,4-Dihydropyridines Active on the SIRT1/AMPK Pathway Ameliorate Skin Repair and Mitochondrial Function and Exhibit Inhibition of Proliferation in Cancer Cells” (J Med Chem, 2016).
Activity calls are given as the source filed them. The calls are words filed in the database; no cut-off is given here.

Tests used:
[1] = Antagonist activity at calcium channel in guinea pig smooth muscle assessed as inhibition of calcium-induced contraction in K+-depolarized aortic strips; conditions: Cavia porcellus
HaCaT [2] = assay: Activation of AMPK/SIRT1 in human HaCaT cells assessed as nitric oxide production up to 50 uM incubated for 1 hr by DAF-2D staining-based fluorescence assay; type: cell-based
Method in brief: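 HaCaT keratinocytes in DMEM with 10% FBS; treated 1 h (dose-response at 5, 25, 50 µM; screen at 1 µM), DMSO solvent control. 5 µM DAF-2D added to the medium; cells washed, trypsinized and analysed by flow cytometry. Read-out is % DAF-positive cells relative to DMSO.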

[3] = target: 3',5'-cyclic-AMP phosphodiesterase 4D (Homo sapiens) (UniProt Q08499); assay: Inhibition of recombinant human PDE4D assessed as phosphate release using cAMP as substrate at 50 uM after 60 mins by malachite green assay
Method in brief: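 Recombinant human PDE4D (20 mU) in 10 mM Tris-HCl pH 7.4 with cAMP substrate. Compounds at 50 µM in DMSO; rolipram 10 µM as positive control. Incubated 60 min at 37 °C, then phosphate release measured by malachite green absorbance at 620 nm. Mean of three determinations.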

HaCaT [4] = assay: Activation of AMPK/SIRT1 in human HaCaT cells assessed as nitric oxide production at 1 uM incubated for 1 hr by DAF-2D staining-based fluorescence assay; type: cell-based
Method in brief: (§1)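 HaCaT keratinocytes grown in DMEM with 10% FBS and antibiotics. Cells treated 1 h (single-point 1 µM; dose-response at 5, 25, 50 µM). 5 µM DAF-2D added to complete medium. Cells then washed in PBS, trypsinized and analysed by flow cytometry for DAF fluorescence (ex 485/em 538 nm). Read-out is % DAF-positive cells relative to DMSO control.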

HaCaT [5] = assay: Activation of AMPK/SIRT1 in human HaCaT cells assessed as nitric oxide production incubated for 1 hr by DAF-2D staining-based fluorescence assay; type: cell-based; method in brief: as §1
HaCaT [6] = assay: Activation of AMPK/SIRT1 in human HaCaT cells assessed as nitric oxide production at 10 uM incubated for 1 hr in presence of compound C by DAF-2D staining-based fluorescence assay; type: cell-based
Method in brief: (§2)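 HaCaT cells in DMEM with 10% FBS. DHP (10 µM) given for 1 h alone or together with 10 µM AMPK inhibitor compound C or 10 µM SIRT1 inhibitor EX-527. Intracellular NO read by flow cytometry after loading with 5 µM DAF-2D in medium (ex 485/em 538 nm). Expressed as % DAF-positive cells versus DMSO.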

HaCaT [7] = assay: Activation of AMPK/SIRT1 in human HaCaT cells assessed as nitric oxide production at 10 uM incubated for 1 hr in presence of EX-527 by DAF-2D staining-based fluorescence assay; type: cell-based; method in brief: as §2
[8] = target: T1, NAD-dependent protein deacetylase sirtuin-1 (Homo sapiens) (UniProt Q96EB6); assay: Activation of SIRT1 in […] at 1 uM by fluorimetric assay; type: cell-free; conditions: HaCaT, TDE = time-dependent effect
T1 sequence (whole entry): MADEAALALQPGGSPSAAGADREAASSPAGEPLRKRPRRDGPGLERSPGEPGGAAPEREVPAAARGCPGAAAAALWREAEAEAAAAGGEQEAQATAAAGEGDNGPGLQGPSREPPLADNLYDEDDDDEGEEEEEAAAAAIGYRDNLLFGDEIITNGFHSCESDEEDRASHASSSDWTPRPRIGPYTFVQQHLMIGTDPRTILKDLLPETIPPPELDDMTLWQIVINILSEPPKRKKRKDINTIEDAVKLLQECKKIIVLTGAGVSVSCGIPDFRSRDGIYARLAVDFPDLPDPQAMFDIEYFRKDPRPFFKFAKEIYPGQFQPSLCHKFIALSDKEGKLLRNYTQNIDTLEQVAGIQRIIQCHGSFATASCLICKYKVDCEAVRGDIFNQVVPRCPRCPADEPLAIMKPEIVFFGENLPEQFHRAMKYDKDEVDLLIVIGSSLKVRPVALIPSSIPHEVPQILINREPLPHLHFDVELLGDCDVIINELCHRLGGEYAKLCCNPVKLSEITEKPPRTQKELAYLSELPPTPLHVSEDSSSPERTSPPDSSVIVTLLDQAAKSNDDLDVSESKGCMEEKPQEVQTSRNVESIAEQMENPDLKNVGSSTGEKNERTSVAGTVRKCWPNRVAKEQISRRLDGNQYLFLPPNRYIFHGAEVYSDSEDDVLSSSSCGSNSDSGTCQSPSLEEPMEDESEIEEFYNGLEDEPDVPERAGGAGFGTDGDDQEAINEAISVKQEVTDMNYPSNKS

[9] = target: T1, NAD-dependent protein deacetylase sirtuin-1 (Homo sapiens); assay: Activation of SIRT1 in human HaCaT cells assessed as H4K16 deacetylation at 1 uM after 1 hr by Western blotting method; type: cell-based
Method in brief: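 HaCaT cells treated 1 h at 1 µM, DMSO as solvent control. Cells lysed in Laemmli buffer and immunoblotted for acetyl-H4K16 (1:1000), with total histone H4 as loading control. Bands quantified by densitometry. At least three independent experiments.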

Mus musculus [10] = assay: Wound healing activity in CD1 mouse assessed as decrease in epithelial gap at 1 uM administered topically on wound everyday for 14 days by biopsy punch assay; type: functional, organism-based
Method in brief: (§3)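 Male CD1 mice, 8 weeks old, anaesthetized i.p. with medetomidine 1 mg/kg plus ketamine 75 mg/kg, then biopsy-punch wounded. Compound (1 µM) in 20 µL saline applied directly to the wound daily for 14 days; solvent-treated group as control. Epithelial gap and % wound closure followed over time.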

Mus musculus [11] = assay: Wound healing activity in CD1 mouse assessed as increased wound closure at 1 uM administered topically on wound everyday for 14 days by biopsy punch assay; type: functional, organism-based; method in brief: as §3
C2C12 [12] = assay: Activation of AMPK/SIRT1 in mouse C2C12 cells assessed as increase in mitochondrial density at 30 uM after 16 hrs by Mitotracker Green staining-based confocal microscopy; type: cell-based
Method in brief: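 Murine C2C12 myoblasts plated on coverslips and grown overnight at 37 °C, 5% CO2. Then switched to serum-free HBSS, pH 7.4, and treated 16 h at 30 µM, alone or with 5 µM compound C or EX-527. Mitotracker Green (200 nM final) added for the last 30 min. Cells fixed in 4% paraformaldehyde, permeabilized and imaged by confocal microscopy, with settings fixed on untreated cells. Plate fluorescence also quantified.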

C2C12 [13] = assay: Activation of AMPK/SIRT1 in mouse C2C12 cells assessed as increase in mitochondrial density at 30 uM after 16 hrs by Mitotracker Green staining-based confocal microscopy in presence of compound C; type: cell-based
Method in brief: (§4)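 C2C12 myoblasts plated overnight, then in serum-free HBSS pH 7.4 and treated 16 h at 30 µM, alone or with 5 µM inhibitor (EX-527 or compound C). Mitotracker Green at 200 nM final was added for the last 30 min. Cells were fixed in 4% paraformaldehyde, permeabilized with Triton X-100 and imaged by confocal microscopy with fixed settings. Alternatively, mitochondrial fluorescence was quantified in plates.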

C2C12 [14] = assay: Activation of AMPK/SIRT1 in mouse C2C12 cells assessed as increase in mitochondrial density at 30 uM after 16 hrs by Mitotracker Green staining-based confocal microscopy in presence of EX-527; type: cell-based; method in brief: as §4
Cavia porcellus [15] = organism: Cavia porcellus; assay: Antagonist activity at calcium channel in guinea pig smooth muscle assessed as inhibition of calcium-induced contraction in K+-depolarized aortic strips at 50 uM
Method in brief: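 Guinea-pig isolated aortic strips depolarized with 80 mM K+; read-out is percent inhibition of calcium-induced contraction.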

Cavia porcellus [16] = organism: Cavia porcellus; assay: Potency index, ratio of potency for test compound to potency for nifedipine for inhibition of calcium channel in guinea pig ileum longitudinal smooth muscle assessed as inhibition of calcium-induced contraction; type: tissue-based
[17] = target: T1, NAD-dependent protein deacetylase sirtuin-1 (Homo sapiens); assay: Activation of full-length GST-tagged recombinant human SIRT1 assessed as enzyme activity obtained with subtraction of intrinsic fluorescence using p53-based untagged peptide as substrate at 50 uM after 30 mins by SIRTainty assay
[18] = target: T1, NAD-dependent protein deacetylase sirtuin-1 (Homo sapiens); assay: Activation of full-length GST-tagged recombinant human SIRT1 assessed as enzyme activity obtained without subtraction of intrinsic fluorescence using p53-based untagged peptide as substrate at 50 uM after 30 mins by SIRTainty assay
M14 = assay: Antiproliferative activity against human M14 cells assessed as cell viability after 72 hrs by MTT assay; type: functional, cell-based; conditions: M14, 72 h
Method in brief: (§5)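 Cells grown in RPMI with 10% fetal calf serum and penicillin, seeded in sextuplicate at 3 × 10^3 cells/well. After 24 h, cells were exposed 72 h to 5–200 µM. Viability was measured by MTT and expressed as treated/untreated × 100. IC50 was calculated from three independent experiments, reported as mean ± SD.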

[19] = Antiproliferative activity against human SAN cells assessed as cell viability after 72 hrs by MTT assay; type: functional, cell-based; method in brief: as §5
A549 = assay: Antiproliferative activity against human A549 cells assessed as cell viability after 72 hrs by MTT assay; type: functional, cell-based; conditions: A549, 72 h; method in brief: as §5
NCI-H1299 = assay: Antiproliferative activity against human NCI-H1299 cells assessed as cell viability after 72 hrs by MTT assay; type: functional, cell-based; conditions: NCI-H1299, 72 h; method in brief: as §5
HT-29 = assay: Antiproliferative activity against human HT-29 cells assessed as cell viability after 72 hrs by MTT assay; type: functional, cell-based; conditions: HT-29, 72 h; method in brief: as §5
LoVo = assay: Antiproliferative activity against human LoVo cells assessed as cell viability after 72 hrs by MTT assay; type: functional, cell-based; method in brief: as §5
Caov-3 cell line = assay: Antiproliferative activity against human Caov3 cells assessed as cell viability after 72 hrs by MTT assay; type: functional, cell-based; conditions: Caov-3, 72 h; method in brief: as §5
HEY = assay: Antiproliferative activity against human HEY cells assessed as cell viability after 72 hrs by MTT assay; type: functional, cell-based; method in brief: as §5
SK-OV-3 = assay: Antiproliferative activity against human SKOV3 cells assessed as cell viability after 72 hrs by MTT assay; type: functional, cell-based; conditions: SK-OV-3, 72 h; method in brief: as §5
A2780 = assay: Antiproliferative activity against human A2780 cells assessed as cell viability after 72 hrs by MTT assay; type: functional, cell-based; conditions: A2780, 72 h; method in brief: as §5
[20] = target: T1, NAD-dependent protein deacetylase sirtuin-1 (Homo sapiens); assay: Activation of SIRT1 in human M14 cells assessed as deacetylation of acetyl-H4K16 after 48 hrs by Western blotting method; type: cell-based
Method in brief: (§6)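 M14 melanoma and H1299 lung cancer cells treated 48 h at 5, 10 and 20 µM. Total protein extracts immunoblotted for acetyl-H4K16, with β-actin as loading control. Detection by HRP secondary antibodies and enhanced chemiluminescence. Bands quantified by densitometry.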

[21] = target: T1, NAD-dependent protein deacetylase sirtuin-1 (Homo sapiens); assay: Activation of SIRT1 in human NCI-H1299 cells assessed as deacetylation of acetyl-H4K16 after 48 hrs by Western blotting method; type: cell-based; method in brief: as §6
[22] = target: T1, NAD-dependent protein deacetylase sirtuin-1 (Homo sapiens); conditions: HaCaT, 1 uM

Sequence of 3',5'-cyclic-AMP phosphodiesterase 4D (Homo sapiens) (Q08499 whole entry): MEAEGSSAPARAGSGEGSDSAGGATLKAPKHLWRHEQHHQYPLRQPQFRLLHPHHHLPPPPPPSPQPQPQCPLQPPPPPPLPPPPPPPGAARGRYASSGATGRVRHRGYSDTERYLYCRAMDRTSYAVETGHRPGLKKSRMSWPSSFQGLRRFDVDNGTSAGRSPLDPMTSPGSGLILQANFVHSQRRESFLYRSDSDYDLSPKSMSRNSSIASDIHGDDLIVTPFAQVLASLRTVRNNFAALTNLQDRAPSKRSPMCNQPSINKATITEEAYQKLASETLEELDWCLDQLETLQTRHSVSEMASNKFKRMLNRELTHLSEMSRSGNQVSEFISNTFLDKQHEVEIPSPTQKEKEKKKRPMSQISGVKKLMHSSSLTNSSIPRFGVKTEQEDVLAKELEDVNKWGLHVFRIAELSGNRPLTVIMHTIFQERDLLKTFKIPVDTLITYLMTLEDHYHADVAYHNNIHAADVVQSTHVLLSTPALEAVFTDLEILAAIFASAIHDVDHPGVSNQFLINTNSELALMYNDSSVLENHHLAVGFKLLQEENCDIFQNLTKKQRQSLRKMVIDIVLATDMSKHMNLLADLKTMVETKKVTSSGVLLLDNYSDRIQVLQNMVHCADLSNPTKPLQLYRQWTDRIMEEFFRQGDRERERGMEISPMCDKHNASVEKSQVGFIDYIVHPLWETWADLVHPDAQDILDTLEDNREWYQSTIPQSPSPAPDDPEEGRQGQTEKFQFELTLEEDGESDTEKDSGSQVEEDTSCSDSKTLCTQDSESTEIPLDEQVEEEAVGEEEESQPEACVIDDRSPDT

COC(=O)C1=C(C)NC(C)=C(C(=O)OC)C1c1ccccc1[N+](=O)[O-] [NIFEDIPINE]
IC50 [1]: 0.009 µM
Activity (HaCaT [2]): inactive

CCOC(=O)C1=CN(Cc2ccccc2)C=C(C(=O)OCC)C1c1ccsc1
inhibition [3]: inactive
Activity (HaCaT [4]): Active
Activity (HaCaT [5]): Dose-dependent effect
Activity (HaCaT [6]): inactive
Activity (HaCaT [7]): inactive
Activity [8]: Tde
Activity [9]: Active
Activity (Mus musculus [10]): Active
Activity (Mus musculus [11]): Active
Activity (C2C12 [12]): Active
Activity (C2C12 [13]): inactive
Activity (C2C12 [14]): inactive
inhibition (Cavia porcellus [15]): 13%
Ratio (Cavia porcellus [16]): 266
Activity [17]: 126%
Activity [18]: 404%

O=C(O)C1=CN(Cc2ccccc2)C=C(C(=O)O)C1c1ccco1
Activity (C2C12 [12]): inactive
Activity [17]: 41%
Activity [18]: 41%

CCOC(=O)C1=CN(Cc2ccccc2)C=C(C(=O)OCC)C1c1ccc(CN2CCN(C)CC2)cc1
Activity (HaCaT [4]): Active
Activity (HaCaT [6]): inactive
Activity (HaCaT [7]): inactive
IC50 (M14): 8 µM
IC50 [19]: 16 µM
IC50 (A549): 20 µM
IC50 (NCI-H1299): 24 µM
IC50 (HT-29): 11 µM
IC50 (LoVo): 15 µM
IC50 (Caov-3 cell line): 24 µM
IC50 (HEY): 15 µM
IC50 (SK-OV-3): 35 µM
IC50 (A2780): 10 µM
Activity [20]: Dose-dependent effect
Activity [21]: Dose-dependent effect
Activity [17]: 68%
Activity [18]: 152%

CC(NC(=O)c1ccccc1/N=C/c1c(O)ccc2ccccc12)c1ccccc1 (centres undefined)
inhibition [22]: Active
